Source: ChEMBL document CHEMBL1121797, “Studies on chiral interactions of 1-(2,5-dimethoxy-4-methylphenyl)-2-aminopropane and the corresponding N-hydroxy metabolites with cytochrome P-450” (J Med Chem, 1981)
“And” between values parts separate entries of the source, which are not always exact repeats. Equal entries are not always repeated.

Legend:
Cytochrome P450 2C19 [1] = target: T1, Cytochrome P450 2C19 (Homo sapiens, UniProt P33261); experiment: (§1) Extent of complex formation with 20 uM compound; format: ADME, Oryctolagus cuniculus; settings: rabbit
Cytochrome P450 2C19 [2] = target: T1, Cytochrome P450 2C19; experiment: (§2) Extent of complex formation with 30 uM compound; format: ADME, Oryctolagus cuniculus; settings: rabbit
Cytochrome P450 2C19 [3] = target: T1, Cytochrome P450 2C19; experiment: Initial rate of complex formation with 20 uM compound; format: ADME, Oryctolagus cuniculus; settings: rabbit
Cytochrome P450 2C19 [4] = target: T1, Cytochrome P450 2C19; experiment: Percent inhibition of formation of metabolic intermediate complex between Cytochrome P450 and compound 1a (30 uM) initially, following incubation at compound concentration of 0 uM; format: ADME, Oryctolagus cuniculus; settings: rabbit, probe compound 1a (30 uM)
Procedure, shortened: (§3)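 Inverse cross-inhibition in NADPH-supplemented rabbit liver microsomes at 37 °C. Preincubation with racemic hydroxylamine at 0–30 μM, monitoring 457-nm complex formation. The amine was then added at 30 μM, or racemic hydroxylamine at 30 μM. Initial rate and plateau extent were taken from ΔA457–500 nm tracings. Percent inhibition is relative to incubation in fresh microsomes.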

Cytochrome P450 2C19 [5] = target: T1, Cytochrome P450 2C19; experiment: (§4) Extent of complex formation with 5 uM compound; format: ADME, Oryctolagus cuniculus; settings: rabbit
Cytochrome P450 2C19 [6] = target: T1, Cytochrome P450 2C19; experiment: Initial rate of complex formation without compound; format: ADME, Oryctolagus cuniculus; settings: rabbit; procedure, shortened: as §3
Cytochrome P450 2C19 [7] = target: T1, Cytochrome P450 2C19; experiment: Initial rate of complex formation with20 uM compound; format: ADME, Oryctolagus cuniculus; settings: rabbit, 20 µM
Cytochrome P450 2C19 [8] = target: T1, Cytochrome P450 2C19; experiment: (§5) Initial rate of complex formation with 30 uM compound; format: ADME, Oryctolagus cuniculus; settings: rabbit
Cytochrome P450 2C19 [9] = target: T1, Cytochrome P450 2C19; experiment: Initial rate of complex formation with 15 uM compound; format: ADME, Oryctolagus cuniculus; settings: rabbit
Cytochrome P450 2C19 [10] = target: T1, Cytochrome P450 2C19; experiment: as §5; format: ADME, Oryctolagus cuniculus; settings: rabbit; remark: listed apart in the source
Cytochrome P450 2C19 [11] = target: T1, Cytochrome P450 2C19; experiment: Initial rate of complex formation with 5 uM compound; format: ADME, Oryctolagus cuniculus; settings: rabbit
Cytochrome P450 2C19 [12] = target: T1, Cytochrome P450 2C19; experiment: Extent of complex formation without compound; format: ADME, Oryctolagus cuniculus; settings: rabbit; procedure, shortened: as §3
Cytochrome P450 2C19 [13] = target: T1, Cytochrome P450 2C19; experiment: as §4; format: ADME, Oryctolagus cuniculus; settings: rabbit; remark: listed apart in the source
Cytochrome P450 2C19 [14] = target: T1, Cytochrome P450 2C19; experiment: as §1; format: ADME, Oryctolagus cuniculus; settings: rabbit; remark: listed apart in the source
Cytochrome P450 2C19 [15] = target: T1, Cytochrome P450 2C19; experiment: as §2; format: ADME, Oryctolagus cuniculus; settings: rabbit; remark: listed apart in the source
Cytochrome P450 2C19 [16] = target: T1, Cytochrome P450 2C19; experiment: as §1; format: ADME, Oryctolagus cuniculus; settings: rabbit; remark: listed apart in the source
Cytochrome P450 2C19 [17] = target: T1, Cytochrome P450 2C19; experiment: as §5; format: ADME, Oryctolagus cuniculus; settings: rabbit; remark: listed apart in the source
Cytochrome P450 2C19 [18] = target: T1, Cytochrome P450 2C19; experiment: as §1; format: ADME, Oryctolagus cuniculus; settings: rabbit; remark: listed apart in the source
Cytochrome P450 2C19 [19] = target: T1, Cytochrome P450 2C19; experiment: Extent of complex formation with 15 uM compound; format: ADME, Oryctolagus cuniculus; settings: rabbit
Cytochrome P450 2C19 [20] = target: T1, Cytochrome P450 2C19; experiment: as §2; format: ADME, Oryctolagus cuniculus; settings: rabbit; remark: listed apart in the source
Cytochrome P450 2C19 [21] = target: T1, Cytochrome P450 2C19; experiment: Percent inhibition of formation of metabolic intermediate complex between Cytochrome P450 and compound 1a (30 uM) initially, on pre-incubation with compound concentration of 5 uM; format: ADME, Oryctolagus cuniculus; settings: rabbit, probe compound 1a (30 uM); procedure, shortened: as §3
Cytochrome P450 2C19 [22] = target: T1, Cytochrome P450 2C19; experiment: as §2; format: ADME, Oryctolagus cuniculus; settings: rabbit; remark: listed apart in the source
Cytochrome P450 2C19 [23] = target: T1, Cytochrome P450 2C19; experiment: as §5; format: ADME, Oryctolagus cuniculus; settings: rabbit; remark: listed apart in the source
[24] = Lag time between the addition of compound (30 uM) and the first appearance of chromophore; format: ADME
Procedure, shortened: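 Rabbit liver microsomes at 2 mg protein/mL with 0.1 mM EDTA, 37 °C, substrate 30 μM. Complex formation started with 0.4 mM NADPH and followed by dual-wavelength absorbance, 457 vs 500 nm. Initial rate is the initial slope, ΔA×10^4 per nmol P-450 per min. Extent is the plateau absorbance. Lag is the time from NADPH addition to first 457-nm chromophore. Triplicate or single runs.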

T1 sequence (P33261 whole entry): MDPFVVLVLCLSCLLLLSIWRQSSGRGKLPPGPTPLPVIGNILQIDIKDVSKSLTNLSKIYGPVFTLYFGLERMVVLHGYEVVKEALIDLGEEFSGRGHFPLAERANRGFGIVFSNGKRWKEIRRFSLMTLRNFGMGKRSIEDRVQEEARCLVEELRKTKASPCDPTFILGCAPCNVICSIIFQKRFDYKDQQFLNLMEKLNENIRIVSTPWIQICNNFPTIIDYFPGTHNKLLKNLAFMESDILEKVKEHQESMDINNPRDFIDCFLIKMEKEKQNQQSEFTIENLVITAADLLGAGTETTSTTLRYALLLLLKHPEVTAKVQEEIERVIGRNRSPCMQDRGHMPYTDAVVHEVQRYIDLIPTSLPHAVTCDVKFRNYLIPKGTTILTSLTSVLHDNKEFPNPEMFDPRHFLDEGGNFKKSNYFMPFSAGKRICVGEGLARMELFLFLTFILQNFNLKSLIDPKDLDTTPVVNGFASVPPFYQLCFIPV

Which results are given for `COc1cc(C[C@@H](C)NO)c(OC)cc1C.COc1cc(C[C@H](C)NO)c(OC)cc1C`?
Complex_formation (Cytochrome P450 2C19 [1]): 108 deltaA.10^4nmol-1; Complex_formation (Cytochrome P450 2C19 [2]): 27 deltaA.10^4nmol-1; Initial_rate (Cytochrome P450 2C19 [3]): 89 deltaA.10^4nmol-1.min-1; inhibition at 0 uM (Cytochrome P450 2C19 [4]): 30%; Complex_formation (Cytochrome P450 2C19 [5]): 39 deltaA.10^4nmol-1; Initial_rate (Cytochrome P450 2C19 [6]): 46 deltaA.10^4nmol-1.min-1 and 124 deltaA.10^4nmol-1.min-1; Initial_rate (Cytochrome P450 2C19 [7]): 87 deltaA.10^4nmol-1.min-1; Initial_rate (Cytochrome P450 2C19 [8]): 12.4 deltaA.10^4nmol-1.min-1; Initial_rate (Cytochrome P450 2C19 [9]): 131 deltaA.10^4nmol-1.min-1; Initial_rate (Cytochrome P450 2C19 [10]): 177 deltaA.10^4nmol-1.min-1 and 176 deltaA.10^4nmol-1.min-1; Initial_rate (Cytochrome P450 2C19 [11]): 52 deltaA.10^4nmol-1.min-1; Complex_formation (Cytochrome P450 2C19 [12]): 76 deltaA.10^4nmol-1 and 95 deltaA.10^4nmol-1; Complex_formation (Cytochrome P450 2C19 [13]): 43 deltaA.10^4nmol-1 and 85 deltaA.10^4nmol-1; Complex_formation (Cytochrome P450 2C19 [14]): 109 deltaA.10^4nmol-1; Complex_formation (Cytochrome P450 2C19 [15]): 30 deltaA.10^4nmol-1; Complex_formation (Cytochrome P450 2C19 [16]): 85 deltaA.10^4nmol-1; Initial_rate (Cytochrome P450 2C19 [17]): 5.5 deltaA.10^4nmol-1.min-1; Complex_formation (Cytochrome P450 2C19 [18]): 90 deltaA.10^4nmol-1; Complex_formation (Cytochrome P450 2C19 [19]): 97 deltaA.10^4nmol-1; Complex_formation (Cytochrome P450 2C19 [20]): 139 deltaA.10^4nmol-1 and 135 deltaA.10^4nmol-1; inhibition at 5 µM (Cytochrome P450 2C19 [21]): 80%; Complex_formation (Cytochrome P450 2C19 [22]): 51 deltaA.10^4nmol-1; Initial_rate (Cytochrome P450 2C19 [23]): 5 deltaA.10^4nmol-1.min-1; Lag time [24]: 0 s
